Experimental findings from ChEMBL document CHEMBL1141158, “New 5-hydroxytryptamine(1A) receptor ligands containing a norbornene nucleus: synthesis and in vitro pharmacological evaluation” (J Med Chem, 2005) are described below.

The term pKi denotes the negative decadic logarithm of the Ki, by convention in mol/L. In general, Ki refers to a dissociation constant, usually derived from enzyme kinetics or from competition with a known ligand. High values mean lower affinity, low ones higher affinity.

pKi: −log10 of the molar value. Where only a bound is given, the exact number is not on record here.

Experiment [1] has as its target T1, 5-hydroxytryptamine receptor 2C (Rattus norvegicus, UniProt P08909).
T1 sequence (P08909 whole entry): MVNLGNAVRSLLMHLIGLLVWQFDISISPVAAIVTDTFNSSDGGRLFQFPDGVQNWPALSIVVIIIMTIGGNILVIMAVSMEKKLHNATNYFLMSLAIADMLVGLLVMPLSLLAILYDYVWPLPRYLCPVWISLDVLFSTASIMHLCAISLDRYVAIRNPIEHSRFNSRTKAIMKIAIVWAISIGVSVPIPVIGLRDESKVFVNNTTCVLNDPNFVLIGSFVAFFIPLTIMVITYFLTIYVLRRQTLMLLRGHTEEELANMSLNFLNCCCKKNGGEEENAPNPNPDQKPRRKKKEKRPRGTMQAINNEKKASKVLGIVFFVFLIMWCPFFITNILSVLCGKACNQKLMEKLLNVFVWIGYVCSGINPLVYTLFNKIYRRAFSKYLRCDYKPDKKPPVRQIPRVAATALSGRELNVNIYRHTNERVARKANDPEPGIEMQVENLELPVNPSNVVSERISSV
Nature of the experiment: Inhibition of 1 nM [3H]mesulergine binding to Serotonin 5-HT2C receptor from rat brain cortex.

Experiment [2] concerns the target 5-hydroxytryptamine receptor 2A (Rattus norvegicus, UniProt P14842). Nature of the experiment: Inhibition of 0.4 nM [3H]ketanserin binding to Serotonin 5-HT2A receptor from rat brain cortex.
Experiment [3] addresses T2, Adrenergic receptor alpha-1 (Rattus norvegicus, UniProt P15823+P23944+P43140).
T2 sequence (P15823 whole entry): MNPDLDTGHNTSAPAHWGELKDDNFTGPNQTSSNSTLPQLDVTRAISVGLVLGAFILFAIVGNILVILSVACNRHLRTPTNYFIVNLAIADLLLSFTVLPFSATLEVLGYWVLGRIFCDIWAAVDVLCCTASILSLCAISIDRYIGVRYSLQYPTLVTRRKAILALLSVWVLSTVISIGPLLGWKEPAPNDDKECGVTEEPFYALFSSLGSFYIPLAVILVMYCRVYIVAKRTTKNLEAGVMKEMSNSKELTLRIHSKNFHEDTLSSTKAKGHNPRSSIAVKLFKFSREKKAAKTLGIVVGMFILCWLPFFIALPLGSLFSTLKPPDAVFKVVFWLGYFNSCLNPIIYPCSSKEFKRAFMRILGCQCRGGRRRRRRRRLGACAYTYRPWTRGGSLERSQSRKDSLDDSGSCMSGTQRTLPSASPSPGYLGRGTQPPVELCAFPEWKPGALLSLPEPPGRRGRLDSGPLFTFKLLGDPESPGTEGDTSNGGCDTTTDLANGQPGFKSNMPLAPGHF
T2 sequence (P23944 whole entry): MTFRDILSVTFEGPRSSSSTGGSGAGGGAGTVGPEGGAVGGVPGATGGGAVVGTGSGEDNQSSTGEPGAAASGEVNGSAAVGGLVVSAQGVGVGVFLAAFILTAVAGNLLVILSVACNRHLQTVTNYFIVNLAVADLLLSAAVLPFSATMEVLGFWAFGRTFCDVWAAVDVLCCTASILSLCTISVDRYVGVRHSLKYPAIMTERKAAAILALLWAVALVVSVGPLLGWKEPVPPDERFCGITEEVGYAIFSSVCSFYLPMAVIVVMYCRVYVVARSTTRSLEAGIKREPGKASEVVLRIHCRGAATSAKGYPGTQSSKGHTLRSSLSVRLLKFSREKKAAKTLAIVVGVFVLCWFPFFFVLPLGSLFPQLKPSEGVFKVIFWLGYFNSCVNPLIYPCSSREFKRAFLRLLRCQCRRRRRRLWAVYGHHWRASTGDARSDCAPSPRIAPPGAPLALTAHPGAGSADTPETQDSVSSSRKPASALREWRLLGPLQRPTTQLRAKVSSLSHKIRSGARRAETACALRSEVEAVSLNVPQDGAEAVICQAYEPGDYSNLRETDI
T2 sequence (P43140 whole entry): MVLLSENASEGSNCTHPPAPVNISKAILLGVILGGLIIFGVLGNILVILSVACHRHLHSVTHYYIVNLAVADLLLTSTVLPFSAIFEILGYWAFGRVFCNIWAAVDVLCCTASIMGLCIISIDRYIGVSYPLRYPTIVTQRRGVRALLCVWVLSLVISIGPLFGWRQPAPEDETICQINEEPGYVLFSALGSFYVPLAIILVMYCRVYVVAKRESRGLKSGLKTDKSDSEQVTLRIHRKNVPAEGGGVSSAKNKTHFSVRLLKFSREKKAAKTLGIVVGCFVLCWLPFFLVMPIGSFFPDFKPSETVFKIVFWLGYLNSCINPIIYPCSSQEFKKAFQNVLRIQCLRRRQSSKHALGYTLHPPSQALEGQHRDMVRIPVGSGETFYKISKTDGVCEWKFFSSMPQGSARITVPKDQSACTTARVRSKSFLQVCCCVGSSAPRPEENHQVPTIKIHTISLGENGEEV
Briefly: Inhibition of [3H]prazosin bindign to Adrenergic alpha 1 receptor from rat brain cortex. The method, boiled down:
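Cortical membranes in 50 mM Tris-HCl pH 7.4, 10 mg fresh tissue per tube, with [3H]prazosin 0.4 nM final; 30 min at 25 °C, then vacuum filtration on GF/B and scintillation counting. 10 μM phentolamine defined nonspecific binding. Six test concentrations in triplicate; IC50 from competition curves, Ki by Cheng–Prusoff using Scatchard KD.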

In another experiment the target is D(1A) dopamine receptor (Rattus norvegicus, UniProt P18901). Briefly: Inhibition of [3H]SCH-23,390 binding to Dopamine D1 receptor from rat striatum. Conditions: for pKi: read-out: Ki; call rule not given here. The method, boiled down: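 Rat striatal membranes washed twice by 50 000g spins, resuspended in Tris-HCl pH 7.1 with NaCl, KCl, CaCl2, MgCl2, ascorbic acid, 10 μM pargyline; 3 mg fresh tissue per tube. [3H]SCH-23390 at 0.4 nM final, 15 min at 37 °C, GF/B filtration, scintillation counting. Nonspecific with 0.1 μM piflutixol. Six concentrations in triplicate; IC50 converted to Ki by Cheng–Prusoff.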
Chain of D(1A) dopamine receptor (P18901 whole entry): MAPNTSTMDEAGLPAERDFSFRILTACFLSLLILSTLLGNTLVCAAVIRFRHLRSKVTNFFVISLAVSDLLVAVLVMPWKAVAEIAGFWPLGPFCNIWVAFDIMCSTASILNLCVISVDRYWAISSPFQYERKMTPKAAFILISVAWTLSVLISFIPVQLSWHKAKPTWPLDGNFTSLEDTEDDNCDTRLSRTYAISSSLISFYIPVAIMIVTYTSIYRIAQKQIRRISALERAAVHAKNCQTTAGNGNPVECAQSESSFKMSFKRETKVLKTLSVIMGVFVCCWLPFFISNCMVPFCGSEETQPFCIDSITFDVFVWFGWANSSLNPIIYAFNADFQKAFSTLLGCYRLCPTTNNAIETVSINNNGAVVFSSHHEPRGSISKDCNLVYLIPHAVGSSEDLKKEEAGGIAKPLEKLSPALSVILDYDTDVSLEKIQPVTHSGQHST

The next experiment addresses D(2) dopamine receptor (Rattus norvegicus, UniProt P61169). Nature of the experiment: Inhibition of [3H]spiperone binding to Dopamine D2 receptor from rat striatum. Conditions: for pKi: read-out: Ki. The method, boiled down: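 Rat striatal membranes washed twice at 50 000g, resuspended in Tris-HCl pH 7.1 with NaCl, KCl, CaCl2, MgCl2, ascorbic acid, 10 μM pargyline; 3 mg fresh tissue per tube. [3H]spiperone 0.4 nM final, 15 min at 37 °C, GF/B filtration, scintillation counting. Nonspecific defined with 1 μM (+)-butaclamol. Six concentrations, triplicate; Ki via Cheng–Prusoff.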

Chain of D(2) dopamine receptor (P61169 whole entry): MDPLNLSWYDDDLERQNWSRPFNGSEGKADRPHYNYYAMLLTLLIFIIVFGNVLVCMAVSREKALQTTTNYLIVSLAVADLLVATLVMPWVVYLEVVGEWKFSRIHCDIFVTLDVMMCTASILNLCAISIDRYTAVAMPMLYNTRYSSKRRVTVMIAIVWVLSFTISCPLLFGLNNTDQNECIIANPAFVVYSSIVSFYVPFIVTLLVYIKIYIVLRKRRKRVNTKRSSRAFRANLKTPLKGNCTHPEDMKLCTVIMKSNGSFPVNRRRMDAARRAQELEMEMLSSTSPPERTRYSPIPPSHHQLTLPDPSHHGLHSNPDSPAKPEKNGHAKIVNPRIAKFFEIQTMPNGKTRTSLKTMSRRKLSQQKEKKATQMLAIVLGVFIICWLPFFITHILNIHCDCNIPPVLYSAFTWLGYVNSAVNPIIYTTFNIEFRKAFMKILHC
Chain of 5-hydroxytryptamine receptor 2A (P14842 whole entry): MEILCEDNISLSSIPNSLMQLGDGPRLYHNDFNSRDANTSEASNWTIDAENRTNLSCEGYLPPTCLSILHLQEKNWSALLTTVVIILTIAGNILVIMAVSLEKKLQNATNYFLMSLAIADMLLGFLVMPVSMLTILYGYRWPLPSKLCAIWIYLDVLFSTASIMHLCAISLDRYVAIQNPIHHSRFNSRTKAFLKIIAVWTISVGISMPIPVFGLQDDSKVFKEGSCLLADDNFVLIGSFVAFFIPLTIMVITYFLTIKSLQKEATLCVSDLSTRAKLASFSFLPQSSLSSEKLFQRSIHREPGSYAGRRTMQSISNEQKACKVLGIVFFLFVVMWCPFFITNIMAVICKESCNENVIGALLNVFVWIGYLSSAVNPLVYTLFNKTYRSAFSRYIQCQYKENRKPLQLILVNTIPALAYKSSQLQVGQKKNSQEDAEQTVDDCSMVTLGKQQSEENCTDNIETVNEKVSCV

`COc1ccccc1N1CCN(CCCON2C(=O)C3C4C=CC(C4)C3C2=O)CC1` (stereo not given): the negative-log Ki (pKi) (in experiment [1]; in experiment [2]; on D(1A) dopamine receptor; at D(2) dopamine receptor) was less than 5.00 each time. The compound further gave an inhibition constant Ki in experiment [3] of 0.0753 µM.

Turning to `O=C1C2C3C=CC(C3)C2C(=O)N1OCCCN1CCN(c2cccc(Cl)c2)CC1` (stereo not given), the negative-log Ki (pKi) was 6.13 in experiment [1], 6.26 in experiment [2] and less than 5.00 on D(1A) dopamine receptor. The inhibition constant Ki is 0.141 µM in experiment [3] and “Not Active” on D(2) dopamine receptor.

Turning to `O=C1C2C3C=CC(C3)C2C(=O)N1OCCCN1CCN(c2cccc(C(F)(F)F)c2)CC1` (stereo not given), the pKi was less than 5.00 in experiment [1], 5.57 in experiment [2], 5.35 on D(1A) dopamine receptor and 6.17 at D(2) dopamine receptor. Also, the Ki in experiment [3] came out at 0.358 µM.

With `O=C1C2C3C=CC(C3)C2C(=O)N1OCCCN1CCN(c2ccccc2Cl)CC1` (stereo not given), the pKi in experiment [1] is 6.37; in experiment [2], 5.41. Moreover, the Ki in experiment [3] is 0.128 µM; on D(1A) dopamine receptor, “Not Active”; on D(2) dopamine receptor, “Not Active”.

With `O=C1C2C3C=CC(C3)C2C(=O)N1OCCN1CCN(c2cccc(C(F)(F)F)c2)CC1` (stereo not given), the negative-log Ki (pKi) in experiment [1] is less than 5.00; in experiment [2], 5.40; in experiment [3], less than 5.00; at D(1A) dopamine receptor, less than 5.00; on D(2) dopamine receptor, less than 5.00.

With `O=C1C2C3C=CC(C3)C2C(=O)N1OCCN1CCN(c2ccccc2Cl)CC1` (stereo not given), the negative logarithm of the Ki (pKi) (in experiment [1]; in experiment [2]; on D(1A) dopamine receptor; at D(2) dopamine receptor) was less than 5.00 each time. Further, the Ki in experiment [3] was found to be 0.747 µM.
